Test results: ChEMBL document CHEMBL1144221, “Novel naphthoquinone and quinolinedione inhibitors of CDC25 phosphatase activity with antiproliferative properties” (Bioorg Med Chem, 2008)
Each block holds one compound with its values, some of them ahead of it.

Experiments:
HeLa [1] = test: Antiproliferative activity against human HeLa cells after 10 days by clonogenic assay; format: functional, cell-based; conditions: 240 h
In short: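 HeLa cells seeded at 100 cells/well, grown 24 h at 37 °C in 5% CO₂, then given medium with inhibitor at increasing concentrations (up to 100 µM) for 10 days. Colonies were fixed in 10% formaldehyde, stained with crystal violet and counted to get plating efficiency. IC50 was taken from the dose-response curve.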

HeLa [2] = test: Cell cycle arrest in asynchronous human HeLa cells assessed as accumulation at G0/G1 phase at 10 uM after 24 hrs by flow cytometry; format: functional
In short: (§1)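 Asynchronous HeLa cells grown 24 h, then treated 24 h at 10 or 50 µM. Cells were trypsinized, fixed in cold ethanol and permeabilized with 0.25% Triton X-100. They were stained with anti-H3P/Alexa 488 antibody, treated with RNase and stained with propidium iodide (10 µg/mL). Flow cytometry gave the percentage of cells in G0/G1, S and G2/M. Three independent runs; DMSO served as negative control.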

HeLa [3] = test: Cell cycle arrest in asynchronous human HeLa cells assessed as accumulation at S phase at 10 uM after 24 hrs by flow cytometry; format: functional; in short: as §1
HeLa [4] = test: Cell cycle arrest in asynchronous human HeLa cells assessed as accumulation at G2/M phase at 10 uM after 24 hrs by flow cytometry; format: functional; in short: as §1
HeLa [5] = test: Cytotoxicity against human HeLa cells after 96 h by WST1 colorimetric assay
[6] = biological target: T1, M-phase inducer phosphatase 2 (Homo sapiens, UniProt P30305); test: Inhibition of human recombinant fused MBP-CDC25B3
T1 sequence (P30305 whole entry): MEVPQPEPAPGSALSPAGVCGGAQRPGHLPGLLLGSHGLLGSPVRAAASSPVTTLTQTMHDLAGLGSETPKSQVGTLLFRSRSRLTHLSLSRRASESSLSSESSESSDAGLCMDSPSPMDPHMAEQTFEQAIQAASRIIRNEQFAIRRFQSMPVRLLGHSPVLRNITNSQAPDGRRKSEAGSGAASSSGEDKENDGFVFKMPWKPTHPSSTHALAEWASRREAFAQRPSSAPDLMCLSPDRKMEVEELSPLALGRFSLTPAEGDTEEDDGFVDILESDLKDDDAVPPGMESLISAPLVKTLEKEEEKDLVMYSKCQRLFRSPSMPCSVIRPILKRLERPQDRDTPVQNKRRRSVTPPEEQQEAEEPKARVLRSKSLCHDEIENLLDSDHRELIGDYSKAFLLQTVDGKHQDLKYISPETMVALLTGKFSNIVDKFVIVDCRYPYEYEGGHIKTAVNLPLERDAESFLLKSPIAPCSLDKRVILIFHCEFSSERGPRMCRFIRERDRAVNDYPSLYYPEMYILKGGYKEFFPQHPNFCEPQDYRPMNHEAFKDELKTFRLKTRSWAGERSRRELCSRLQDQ

[7] = biological target: T1, M-phase inducer phosphatase 2; test: Inhibition of human recombinant CDC25B

IC50 (HeLa [1]): 8.5 µM
SMILES: O=C1C(SCCO)=C(SCCO)C(=O)c2ccccc21
Activity (HeLa [2]): 56%
Activity (HeLa [3]): 25%
Activity (HeLa [4]): 19%
IC50 (HeLa [5]): 10.8 µM

IC50 [6]: 5.3 µM
SMILES: O=C1C(Br)=C(Br)C(=O)c2ncccc21
IC50 (HeLa [5]): 21.5 µM

IC50 [7]: 3.4 µM
SMILES: O=C(CSC1=C(SCC(=O)OCc2ccccc2)C(=O)c2ccccc2C1=O)OCc1ccccc1

SMILES: C[C@@]12CCCc3coc(c31)C(=O)c1cc3c(cc12)C(=O)C1=C(NCCS1(=O)=O)C3=O [ADOCIAQUINONE B]
IC50 [7]: 0.07 µM
